Scp1 inh: inhibitors of human Scp-1 phosphatase; Q9GZU7; Recombinant Scp1, phosphopeptide, malachite green phosphate absorbance; inhibition, % at 20 µM; 0.88% of 340,000 active;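 active = inhibition above about 50% at 20 µM, limit read from the data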
Target sequence (Q9GZU7 76-261 limits assumed): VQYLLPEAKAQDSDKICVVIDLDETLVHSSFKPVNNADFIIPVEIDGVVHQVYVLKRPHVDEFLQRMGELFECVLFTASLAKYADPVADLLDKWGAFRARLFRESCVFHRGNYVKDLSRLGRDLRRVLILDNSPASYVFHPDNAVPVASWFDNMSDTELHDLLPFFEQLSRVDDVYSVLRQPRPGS
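Times: enzyme reaction 45 min at room temperature, colour 5 min, stabilisation 30 min. Material: SCP-1 catalytic fragment, aa 76-261. Medium: Acidic Tris acetate buffer with magnesium and detergent. Signal: colorimetric free-phosphate detection, absorbance 630 nm. Read-out basis: % inhibition of SCP-1 phosphate liberation. Reagent: Phosphorylated 17-residue peptide substrate.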
DNMT1 inh: blocks human DNA methyltransferase DNMT1. AID 588458. P26358. DNMT1 molecular beacon, Hinp1I cleavage, fluorescence. inhibition (reported as % activation of signal), % at 10 µM. 0.83% of 360,000 active; in the data active = inhibition above about 50%
SUMO1 PPI mod: alters human SUMO1 binding to SIM partners; P63165; SUMO1 binding to a labelled peptide, TR-FRET, 1 h; inhibition, % at 20 µM; 0.33% of 360,000 active; AID 602429; in the data active = inhibition above about 37%
Target sequence (P63165 whole entry, looked up): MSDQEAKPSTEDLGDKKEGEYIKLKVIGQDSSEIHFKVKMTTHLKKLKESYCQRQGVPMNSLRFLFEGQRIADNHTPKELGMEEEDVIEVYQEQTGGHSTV
LMPTP block: LMPTP (human) inhibition; 0.22% of 360,000 active; AID 651560; inhibition, % at 20 µM; recombinant LMPTP-A, OMFP fluorogenic substrate, fluorescence intensity;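 active = compounds that cut the enzyme signal by at least half of the control window in the single-dose screen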
Target sequence (P24666 whole entry, looked up): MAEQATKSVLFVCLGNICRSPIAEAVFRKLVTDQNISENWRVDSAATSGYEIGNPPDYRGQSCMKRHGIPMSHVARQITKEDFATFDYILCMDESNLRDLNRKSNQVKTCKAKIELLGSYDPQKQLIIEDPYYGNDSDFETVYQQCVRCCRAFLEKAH
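Test system: LMPTP-A phosphatase enzyme. Amount: LMPTP-A at 0.625 nM final in the reaction. Reagent: OMFP substrate, 400 µM final. Times: 50 min at room temperature. Signal: endpoint fluorescence intensity from OMFP dephosphorylation. Read-out basis: % inhibition. Benchmarks: no-enzyme and uninhibited controls.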
STEP block: inhibitors of human striatal-enriched phosphatase STEP | recombinant STEP, OMFP fluorogenic substrate, fluorescence | inhibition, % at 20 µM | 0.25% of 360,000 active | AID 588621;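 active = inhibition at 20 µM, scaled per plate between control wells, above about 37%, limit read from the data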
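material = STEP tyrosine phosphatase | reagent = fluorogenic phosphatase substrate OMFP at 25 µM final | doses = single compound dose of 20 µM, 1% DMSO final | schedule = 20 min reaction, room temperature, in the dark | measured by = fluorescence, 480/540 nm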
NadD inh: blocks S. aureus nicotinate mononucleotide adenylyltransferase. 0.78% of 360,000 active. inhibition, % at 20 µM. purified NadD enzyme, colorimetric absorbance read-out. AID 602399; in the data active = inhibition above about 26%
A number is an active result; . = inactive; / = no result shown. Rows were chosen to be rich in hits. Some 2.3% of all compounds tested hit in one or more screens of this group.

SMILES	Scp1 inh	DNMT1 inh	SUMO1 PPI mod	LMPTP block	STEP block	NadD inh
CC(=O)Nc1ccc(N2C(=O)c3ccc(C(=O)Nc4nnc(SCc5ccc(F)cc5)s4)cc3C2=O)cc1	.	.	.	.	.	31
CC(C)(C)C(=O)Cn1ncc(Cl)c(Cl)c1=O	.	.	.	.	.	.
COC(=O)c1cc(CNC(=O)Cc2ccsc2)ccc1OC	.	.	.	.	.	.
N#Cc1c(N)nc2c(c1N)CC(COc1ccccc1)O2 (centres undefined)	.	.	.	.	.	.
c1ccc(CNc2c3ccccc3nc3ccccc23)cc1	.	67	.	61	.	.
Cc1ccc(C(=O)N/N=C/c2ccc([N+](=O)[O-])s2)cc1	104	.	.	.	.	.
O=C(O)/C=C\c1cc2c(cc1[N+](=O)[O-])OCO2	.	.	.	.	.	.
CN(/N=C/c1ccc(C(C)(C)C)cc1)C1=NCCN1	.	.	.	.	.	.
COC(=O)c1ccc(Nc2cc(C)nc(-c3ccccc3O)n2)cc1	.	.	58.8	.	.	.
COC(=O)c1c[nH]c2c1-c1cc(C(=O)OCc3ccccc3)n(S(=O)(=O)c3ccc(C)cc3)c1C(=O)C2=O	.	96	.	60	.	.
CC(C)NC(=O)COc1coc(CN2CCN(c3ccccc3F)CC2)cc1=O	.	.	.	.	.	.
CCCCNC(=O)c1nc(C2CCNCC2)oc1-c1cccc(C(F)(F)F)c1	/	/	.	60	/	/
CC1=C(C#N)C(=O)NC(=O)/C1=C\c1ccc(-c2ccc(C)cc2[N+](=O)[O-])o1	.	.	.	.	.	.
O=C1C(Cl)=C(N2CCCCC2)C(=O)C(Cl)=C1c1cnc(N2CCCCC2)s1	.	84	.	.	.	33
Cc1ccc(NC(=O)CCNS(=O)(=O)c2ccc3c(c2)CCC(=O)N3)cc1	.	.	.	.	.	.
Cc1nnc(NC(=O)CSc2nnc(CC(=O)Nc3ccccc3Cl)n2C)s1	.	.	.	.	.	.
COc1ccc2cc1Oc1ccc(cc1)C[C@H]1c3c(cc(OC)c4c3Oc3c(ccc5c3[C@H](C2)N(C)CC5)O4)CCN1C	.	.	.	68	.	.
N=C1/C(=C\c2ccc(-c3cccc(Cl)c3)o2)C(=O)N=C2SC=C(c3ccccc3)N12	.	61	.	.	.	75
Oc1ccc(NCc2ccccc2OCc2ccccc2F)cc1	.	.	59	.	.	.
O=C(Nc1ccc2oc(=O)ccc2c1)c1ccc(-c2ccccc2[N+](=O)[O-])o1	.	.	57	.	.	.
COc1ccccc1-n1c2nc3ccccc3nc2c2c(=O)n(-c3cc(C)cc(C)c3)cnc21	.	.	.	.	.	.
CC(Cl)C(=O)Nc1c2c(nn1-c1ccccc1)CSC2 (centres undefined)	.	.	.	.	.	.
Cn1c(/N=C/c2c(O)ccc3ccccc23)nc2ccccc21	.	.	82	.	.	.
CCN1/C(=C/c2ccc3cc(C)ccc3[n+]2C)Sc2ccc3sccc3c21	.	.	.	77	.	64
Cc1ccc(S(=O)(=O)Nc2ccccc2N2CCCCC2)cc1	.	.	.	.	.	.
SMILES	Scp1 inh	DNMT1 inh	SUMO1 PPI mod	LMPTP block	STEP block	NadD inh
CCN1C(=O)/C(=C/C=C2/Sc3ccc4ccccc4c3N2CCO)SC1=S	.	.	41	.	.	.
CC(C)CS(=O)(=O)C1=NN2C(=N)/C(=C\c3ccc(OC(=O)c4ccco4)cc3)C(=O)N=C2S1	69	.	.	.	.	.
CCOc1cccc(/C=N/NC(=O)C2CCCC2)c1O	.	.	.	.	.	.
O=C1C=C(c2ccc3cc[nH]c3c2)C[C@@H](c2ccc3c(c2)OCO3)C1	67	.	.	.	.	.
O=C(COc1ccccc1Cl)Nc1ccc(C(=O)O)cc1NC(=O)COc1ccccc1Cl	.	.	.	.	.	.
CCOc1ccc(CCN2C(=S)N([C@@H](CC(C)C)CN3CCCC3CN3C(=S)NC[C@@H]3CC(C)C)C[C@@H]2Cc2ccc(O)cc2)cc1 (some centres undefined)	.	.	.	.	.	.
Cn1c(=O)c2ncn(CC(=O)NCCOc3ccccc3)c2n(C)c1=O	.	.	.	.	.	.
O=C(CN1C(=O)C(c2ccc(F)cc2)=NC12CCCC2)Nc1ccc(F)cc1	.	.	.	.	.	.
O=C1CCCC(O)=C1N=Nc1cccc(C(=O)O)c1	60.8	.	.	.	.	.
OCCNC(=S)Nc1cccc(Cl)c1Cl	.	.	.	.	.	.
O=C1NC(=S)SC1=Cc1ccccc1Cl	.	.	.	.	.	.
O=C1c2ccccc2C(=O)c2c([N+](=O)[O-])ccc(O)c21	67	.	.	.	.	.
Oc1ccc(/C=N/N(c2ccccc2)c2ccccc2)cc1O	.	.	.	.	.	.
CSc1ccc(OC2(C)CCN(Cc3ccc4c(c3)OCCO4)C2)cc1 (centres undefined)	/	.	.	.	.	.
Cc1ccc(NC(=O)CNC(=O)c2ccco2)nc1	.	.	.	.	.	.
Nc1ccc2c(c1)C(=O)C(=O)c1ccccc1-2	.	120	48	.	59	.
COc1ccc(OC)c(C2C(C(=O)c3ccccc3)=C(C)Nc3nc4ccccc4n32)c1 (centres undefined)	.	.	.	.	.	.
O=C(/C=C/c1ccncc1)c1ccc(NC(=O)c2ccccc2F)cc1	.	.	.	57	.	.
CC1=C(C#N)c2nc(N)c(C#N)c(C)c2/C1=C\c1ccc(-c2ccccc2C(=O)O)o1	63	62	.	.	.	.
COc1cc(C(=O)C(=O)N2CCN(c3ccccc3)CC2)cc2ccccc12	/	/	.	.	/	/
CCOC(=O)CC1C(=O)NCCN1C(=O)c1cccc(OC)c1 (centres undefined)	.	.	.	.	.	.
CCN1CCCC1CNC(=O)c1ccc(N2CCOCC2)c(NS(=O)(=O)c2ccc(OC)cc2)c1 (centres undefined)	.	.	.	.	.	.
O=C(Nc1ccccc1)Nc1nnc(SCc2ccc(Cl)cc2)s1	.	.	.	.	.	.
O=C(NCCN1CCC(n2c(=O)[nH]c3ccccc32)CC1)c1cccc2c1-c1ccccc1C2=O	/	/	55	.	/	.
CN1C(C(=O)Nc2cccc(O)c2)=CC(c2ccco2)=NS1(=O)=O	.	.	.	.	.	.
Cn1c(=O)c2cc(NC(=S)NC3CCCCC3)ccc2n1C/C=C/c1ccccc1	/	.	.	.	.	.
N#Cc1c(NC(=O)Cn2c(=O)oc3ccccc32)oc(-c2ccccc2)c1-c1ccccc1	.	.	41.4	.	.	.

Bioassay records deposited in PubChem by Sanford-Burnham Center for Chemical Genomics.
